Assay results published in publication PMC4935665 (Journal of bone and mineral research : the official journal …, 2016).

What was measured:
TPTX rats [1] = test: Single IV injection in TPTX rats, serum Ca and Pi; assay type: in vivo, rat; settings: for time for sPi to return to vehicle-control levels: single IV 24.3 nmol/kg; for sCa response versus sham-control level: single IV 24.3 nmol/kg (highest dose); for duration of modest, transient sCa increase and sPi decrease: single IV, dose 80-fold higher than that used for LA-PTH
cynomolgus monkeys = test: Single SC injection in cynomolgus monkeys, serum Ca; assay type: in vivo, cynomolgus monkey; settings: SC 10 nmol/kg
Summary of the method: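 Normal cynomolgus monkeys receive SC injections in two experiments, with serum Ca followed after injection. In experiment 1, animals get vehicle or test peptide at 0.25, 0.5 or 1.0 nmol/kg, three animals per dose.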

rats = settings: daily injection 20 nmol/kg sc; cited from earlier work
in vivo = settings: rat, iv, 24.3 nmol/kg
TPTX rats [2] = assay type: in vivo, rat; settings: once daily SC 9 nmol/kg
[3] = rat, in vivo, iv
HP patients = settings: cited from earlier work
[4] = human, in vivo; cited from earlier work
[5] = HP patients, single SC injection

half-life (in vivo) [min]	Compound	time for sPi to return to vehicle-control levels (TPTX rats [1]) [h]	sCa response versus sham-control level (TPTX rats [1])	duration of modest, transient sCa increase and sPi decrease (TPTX rats [1]) [h]	efficacy for elevating sCa compared with PTH(1–84) (cynomolgus monkeys; n = 3)	serum calcium or phosphorus (rats)	lumbar and femur BMD (TPTX rats [2])	sCa versus vehicle-injected TPTX rats (TPTX rats [2])	sPi versus vehicle-injected TPTX rats (TPTX rats [2])	trabecular number at the distal femur (TPTX rats [2])	time for sCa to return to vehicle-control levels (cynomolgus monkeys) [h]	peak sCa level (cynomolgus monkeys; n = 2)	serum half-life t1/2 [3] [min]	time for mean serum Ca to return to pre-dose, hypocalcemic levels (HP patients; [5]) [h]	time of peak sCa levels post-administration (HP patients; [5]) [h]	serum half-life times (HP patients; human, in vivo, sc)	subjects with hypercalcemia at peak times (HP patients; human, in vivo, sc) [%]	true serum half-life in the blood [4]
7.8	CC[C@H](C)[C@H](NC(=O)[C@H](CCC(=O)O)NC(=O)[C@H](CO)NC(=O)[C@@H](NC(=O)[C@@H](N)CO)C(C)C)C(=O)N[C@@H](CCC(N)=O)C(=O)N[C@@H](CC(C)C)C(=O)N[C@@H](CCSC)C(=O)N[C@@H](Cc1c[nH]cn1)C(=O)N[C@@H](CC(N)=O)C(=O)N[C@@H](CC(C)C)C(=O)NCC(=O)N[C@@H](CCCCN)C(=O)N[C@@H](Cc1c[nH]cn1)C(=O)N[C@@H](CC(C)C)C(=O)N[C@@H](CC(N)=O)C(=O)N[C@@H](CO)C(=O)N[C@@H](CCSC)C(=O)N[C@@H](CCC(=O)O)C(=O)N[C@@H](CCCNC(=N)N)C(=O)N[C@H](C(=O)N[C@@H](CCC(=O)O)C(=O)N[C@@H](Cc1c[nH]c2ccccc12)C(=O)N[C@@H](CC(C)C)C(=O)N[C@@H](CCCNC(=N)N)C(=O)N[C@@H](CCCCN)C(=O)N[C@@H](CCCCN)C(=O)N[C@@H](CC(C)C)C(=O)N[C@@H](CCC(N)=O)C(=O)N[C@@H](CC(=O)O)C(=O)N[C@H](C(=O)N[C@@H](Cc1c[nH]cn1)C(=O)N[C@@H](CC(N)=O)C(=O)N[C@@H](Cc1ccccc1)C(=O)O)C(C)C)C(C)C [PTH(1–34)]	≤ 10	failed to attain the sCa levels seen in the sham-control animals	< 6	even less effective	little or no change	–	–	–	–	–	–	–	–	–	–	–	–
–	PTH(1–84): human parathyroid hormone, produced recombinantly	≤ 10	failed to attain the sCa levels seen in the sham-control animals	< 6	–	–	significantly increased	no persistent increase	only marginal reductions	significantly increased	≤ 24	~ 11.4 mg/dL	5.4	≤ 24	~7	two to three hours	71	five minutes or less
